# Laboratory results as given in ChEMBL document CHEMBL1122688, “Antimycotic azoles. 7. Synthesis and antifungal properties of a series of novel triazol-3-ones” (1984).
# How the values were obtained:
# Cryptococcus neoformans = test: In vitro antifungal activity against Cryptococcus neoformans; assay type: functional
# In short: (§1)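 Fungal growth-inhibition screen (Godefroi method) against dermatophytes, yeasts, moulds and other fungi. The value is the lowest concentration (µg/mL) giving total inhibition of growth, tested up to 100 µg/mL.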
# Candida albicans = test: In vitro antifungal activity against Candida albicans; assay type: functional; in short: as §1
# Trichophyton benhamiae = test: In vitro antifungal activity against Trichophyton mentagrophytes; assay type: functional, Arthroderma benhamiae; in short: as §1
# Aspergillus fumigatus = test: In vitro antifungal activity against Aspergillus fumigatus; assay type: functional; in short: as §1
# [1] = In vivo activity against vaginal candidoses in rats, measured as the ratio of animals cured/animals infected (C/I) at dose 10 mg/kg; C/I = 1/2; assay type: functional
# Phialophora verrucosa = test: In vitro antifungal activity against Phialophora verrucosa; assay type: functional; in short: as §1
# [2] = In vivo activity against vaginal candidoses in rats, measured as the ratio of animals cured/animals infected (C/I) at dose 2.5 mg/kg; C/I = 1/2; assay type: functional
# [3] = In vivo activity against microsporosis guinea pig, measured as the ratio of animals cured/animals infected (C/I) at dose 20 mg/kg; C/I = 0/2; assay type: functional
# [4] = In vitro antifungal activity against Mucor sp; assay type: functional; in short: as §1
# Microsporum canis = test: In vitro antifungal activity against Microsporum canis; assay type: functional; in short: as §1
# Saprolegnia = test: In vitro antifungal activity against Saprolegnia sp; assay type: functional; in short: as §1
# Candida tropicalis = test: In vitro antifungal activity against Candida tropicalis; assay type: functional; in short: as §1
# Trichophyton rubrum = test: In vitro antifungal activity against Trichophyton rubrum; assay type: functional; in short: as §1
# Sporothrix schenckii = test: In vitro antifungal activity against Sporothrix schenck ii; assay type: functional; in short: as §1
# [5] = In vivo activity against microsporosis guinea pig, measured as the ratio of animals cured/animals infected (C/I) at dose 10 mg/kg; 1/2; assay type: functional
# [6] = In vivo activity against vaginal candidoses in rats, measured as the ratio of animals cured/animals infected (C/I) at dose 2.5 mg/kg; 0/2; assay type: functional
# [7] = In vivo activity against microsporosis guinea pig, measured as the ratio of animals cured/animals infected (C/I) at dose 2.5 mg/kg; 0/2; assay type: functional
# [8] = In vivo activity against vaginal candidoses in rats, measured as the ratio of animals cured/animals infected (C/I) at dose 10 mg/kg; C/I = 5/6; assay type: functional
# [9] = In vivo activity against vaginal candidoses in rats, measured as the ratio of animals cured/animals infected (C/I) at dose 0.63 mg/kg; C/I = 0/4; assay type: functional
# [10] = In vivo activity against microsporosis guinea pig, measured as the ratio of animals cured/animals infected (C/I) at dose 2.5 mg/kg; C/I = 2/6; assay type: functional
# [11] = In vivo activity against microsporosis guinea pig, measured as the ratio of animals cured/animals infected (C/I) at dose 10 mg/kg; C/I = 4/4; assay type: functional
# [12] = In vivo activity against vaginal candidoses in rats, measured as the ratio of animals cured/animals infected (C/I) at dose 2.5 mg/kg; C/I = 4/11; assay type: functional
# [13] = In vivo activity against microsporosis guinea pig, measured as the ratio of animals cured/animals infected (C/I) at dose 1.25 mg/kg; C/I = 0/6; assay type: functional
# Rattus norvegicus [14] = test: In vivo activity against vaginal candidoses in rats, measured as the ratio of animals cured/animals infected (C/I) at dose 1.25 mg/kg; C/I = 3/12; assay type: functional
# [15] = In vivo activity against vaginal candidoses in rats, measured as the ratio of animals cured/animals infected (C/I) at dose 0.63 mg/kg; C/I = 7/40; assay type: functional
# [16] = In vivo activity against microsporosis guinea pig, measured as the ratio of animals cured/animals infected (C/I) at dose 2.5 mg/kg; C/I = 11/12; assay type: functional
# [17] = In vivo activity against microsporosis guinea pig, measured as the ratio of animals cured/animals infected (C/I) at dose 10 mg/kg; C/I = 6/6; assay type: functional
# [18] = In vivo activity against vaginal candidoses in rats, measured as the ratio of animals cured/animals infected (C/I) at dose 10 mg/kg; C/I = 12/12; assay type: functional
# [19] = In vivo activity against microsporosis guinea pig, measured as the ratio of animals cured/animals infected (C/I) at dose 1.25 mg/kg; C/I = 12/15; assay type: functional
# Rattus norvegicus [20] = test: In vivo activity against vaginal candidoses in rats, measured as the ratio of animals cured/animals infected (C/I) at dose 1.25 mg/kg; C/I = 13/33; assay type: functional
# [21] = In vivo activity against vaginal candidoses in rats, measured as the ratio of animals cured/animals infected (C/I) at dose 2.5 mg/kg; C/I = 29/34; assay type: functional
# [22] = In vivo activity against vaginal candidoses in rats, measured as the ratio of animals cured/animals infected (C/I) at dose 0.63 mg/kg; C/I = 2/12; assay type: functional
# [23] = In vivo activity against microsporosis guinea pig, measured as the ratio of animals cured/animals infected (C/I) at dose 2.5 mg/kg; C/I = 7/12; assay type: functional
# [24] = In vivo activity against vaginal candidoses in rats, measured as the ratio of animals cured/animals infected (C/I) at dose 2.5 mg/kg; C/I = 20/24; assay type: functional
# Rattus norvegicus [25] = test: In vivo activity against vaginal candidoses in rats, measured as the ratio of animals cured/animals infected (C/I) at dose 1.25 mg/kg; C/I = 12/22; assay type: functional
# [26] = In vivo activity against microsporosis guinea pig, measured as the ratio of animals cured/animals infected (C/I) at dose 1.25 mg/kg; C/I = 2/6; assay type: functional
# [27] = In vivo activity against microsporosis guinea pig, measured as the ratio of animals cured/animals infected (C/I) at dose 10 mg/kg; C/I = 2/2; assay type: functional
# [28] = In vivo activity against vaginal candidoses in rats, measured as the ratio of animals cured/animals infected (C/I) at dose 2.5 mg/kg; C/I = 7/10; assay type: functional
# [29] = In vivo activity against vaginal candidoses in rats, measured as the ratio of animals cured/animals infected (C/I) at dose 1.25 mg/kg; C/I = 7/10; assay type: functional
# [30] = In vivo activity against microsporosis guinea pig, measured as the ratio of animals cured/animals infected (C/I) at dose 2.5 mg/kg; C/I = 5/8; assay type: functional
# [31] = In vivo activity against microsporosis guinea pig, measured as the ratio of animals cured/animals infected (C/I) at dose 1.25 mg/kg; C/I = 3/6; assay type: functional
# [32] = In vivo activity against vaginal candidoses in rats, measured as the ratio of animals cured/animals infected (C/I) at dose 0.63 mg/kg; C/I = 4/10; assay type: functional
# [33] = In vivo activity against microsporosis guinea pig, measured as the ratio of animals cured/animals infected (C/I) at dose 20 mg/kg; 30/30; assay type: functional
# [34] = In vivo activity against vaginal candidoses in rats, measured as the ratio of animals cured/animals infected (C/I) at dose 10 mg/kg; 173/181; assay type: functional
# [35] = In vivo activity against vaginal candidoses in rats, measured as the ratio of animals cured/animals infected (C/I) at dose 2.5 mg/kg; 2/8; assay type: functional
# [36] = In vivo activity against vaginal candidoses in rats, measured as the ratio of animals cured/animals infected (C/I) at dose 1.25 mg/kg; 0/12; assay type: functional
# [37] = In vivo activity against microsporosis guinea pig, measured as the ratio of animals cured/animals infected (C/I) at dose 2.5 mg/kg;0/14; assay type: functional
# [38] = In vivo activity against microsporosis guinea pig, measured as the ratio of animals cured/animals infected (C/I) at dose 10 mg/kg; 4/34; assay type: functional
Compound,Inhibition (Cryptococcus neoformans) [µg/mL],Inhibition (Candida albicans) [µg/mL],Inhibition (Trichophyton benhamiae) [µg/mL],Inhibition (Aspergillus fumigatus) [µg/mL],Inhibition (Phialophora verrucosa) [µg/mL],Inhibition [4] [µg/mL],Inhibition (Microsporum canis) [µg/mL],Inhibition (Saprolegnia) [µg/mL],Inhibition (Candida tropicalis) [µg/mL],Inhibition (Trichophyton rubrum) [µg/mL],Inhibition (Sporothrix schenckii) [µg/mL],also measured
Cc1nn(C)c(=O)n1-c1ccc(N2CCN(c3ccc(OC[C@@H]4COC(Cn5cncn5)(c5ccc(Cl)cc5Cl)O4)cc3)CC2)cc1 (stereo not given in full),>100,>100,>100,>100,>100,>100,>100,>100,>100,>100,>100,C/I ratio [1]: 1; C/I ratio [2]: 1; C/I ratio [3]: 0
C=CCn1ncn(-c2ccc(N3CCN(c4ccc(OC[C@@H]5COC(Cn6ccnc6)(c6ccc(Cl)cc6Cl)O5)cc4)CC3)cc2)c1=O (stereo not given in full),,,,,,,,,,,,C/I ratio [5]: 1; C/I ratio [6]: 0; Lowest level of total inhibition (Microsporum canis): > 100 µg/mL; C/I ratio [7]: 0
Cn1ncn(-c2ccc(N3CCN(c4ccc(OC[C@@H]5COC(Cn6ccnc6)(c6ccc(Cl)cc6Cl)O5)cc4)CC3)cc2)c1=O (stereo not given in full),1,>100,1,100,>100,>100,>100,100,1,1,>100,C/I ratio [8]: 0.833; C/I ratio [9]: 0; C/I ratio [10]: 0.333; C/I ratio [11]: 1; C/I ratio [12]: 0.364; C/I ratio [13]: 0; C/I ratio (Rattus norvegicus [14]): 0.25
CCC(C)n1ncn(-c2ccc(N3CCN(c4ccc(OC[C@@H]5COC(Cn6cncn6)(c6ccc(Cl)cc6Cl)O5)cc4)CC3)cc2)c1=O (stereo not given in full),100,>100,10,>100,>100,>100,>100,>100,100,10,>100,C/I ratio [15]: 0.175; C/I ratio [16]: 11; C/I ratio [17]: 1; C/I ratio [18]: 1; C/I ratio [19]: 0.8; C/I ratio (Rattus norvegicus [20]): 0.394; C/I ratio [21]: 0.853
CC(C)n1ncn(-c2ccc(N3CCN(c4ccc(OC[C@@H]5COC(Cn6cncn6)(c6ccc(Cl)cc6Cl)O5)cc4)CC3)cc2)c1=O (stereo not given in full),>100,>100,100,>100,>100,>100,>100,>100,>100,>100,>100,C/I ratio [8]: 0.833; C/I ratio [22]: 0.167; C/I ratio [17]: 1; C/I ratio [23]: 0.583 (not active); C/I ratio [24]: 0.833; C/I ratio (Rattus norvegicus [25]): 0.545; C/I ratio [26]: 2
CC(C)Cn1ncn(-c2ccc(N3CCN(c4ccc(OC[C@@H]5COC(Cn6cncn6)(c6ccc(Cl)cc6Cl)O5)cc4)CC3)cc2)c1=O (stereo not given in full),100,100,10,>100,>100,>100,>100,>100,10,10,>100,C/I ratio [27]: 2; C/I ratio [28]: 0.7; C/I ratio [29]: 0.7; C/I ratio [30]: 0.625; C/I ratio [31]: 0.5; C/I ratio [32]: 0.4
CC(=O)N1CCN(c2ccc(OCC3COC(Cn4ccnc4)(c4ccc(Cl)cc4Cl)O3)cc2)CC1 (stereo not given) [KETOCONAZOLE],,,,,,,,,,,,C/I ratio [33]: 1; C/I ratio [34]: 0.956; C/I ratio [35]: 0.25; C/I ratio [36]: 0; C/I ratio [37]: 0; C/I ratio [38]: 0.118
